Bioassay records: PubChem, Broad Institute
Sampled rows, rich in hits. Any-hit rate of the full collection: about 1.3%.
PAX8 reporter: PAX8 transcriptional activity inhibition | RMG-I TPO-luciferase reporter, SteadyGlo, 24 h | 360,000 tested, 1.2% active | inhibition, % at 12.6 µM | AID 652154;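 active = mean replicate inhibition at least 60% with every replicate also reaching 60%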;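 note: luciferase light reporting Pax8 driven TPO promoter activity; plate controls were median of neutral control wells for no effect and mitoxantrone controls for full effect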
RAD52 anneal inh: blocks human RAD52 DNA annealing. P43351. recombinant RAD52 DNA annealing, FRET fluorescence. inhibition, % at 18.7 µM. 360,000 tested, 0.46% active;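 active = every replicate showing at least 50% inhibition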
FN deposition inh: fibronectin deposition inhibition; AID 743247; inhibition, % at 12.6 µM; 350,000 tested, 0.086% active; AH1F fibroblasts, Alexa488-fibronectin deposition fluorescence, overnight;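 active = mean inhibition across replicates of 30% or more, regardless of how many single replicates reach that level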;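 note: positive control wells lacked labelled fibronectin entirely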
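Material: AH1F fibroblast monolayer depositing Alexa488-labelled fibronectin into matrix / Amount: 10000 AH1F cells per well / Signal: fluorescence 485/525 nm / Medium: DMEM, 2% serum / Compound: single dose, pinned / Incubation: 1 h cell adhesion before compound, then overnight fibronectin incubation / Reagent: Alexa488-FN, 24 nM final / Read-out: inhibition of fibronectin deposition signal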
RAD54 branch: RAD54 (human) branch migration inhibition. RAD54 Holliday junction branch migration, FAM/BHQ fluorescence. AID 602329. Q92698. 360,000 tested, 0.14% active. inhibition, % at 10.4 µM;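 active = mean normalized replicate activity at least 40 and at least half of replicates scoring 40 or more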;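 note: 0% = median of neutral control wells and 100% = median of positive control wells; inhibitors cause a drop in the FAM fluorescence signal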
Target sequence (Q92698 whole entry, looked up): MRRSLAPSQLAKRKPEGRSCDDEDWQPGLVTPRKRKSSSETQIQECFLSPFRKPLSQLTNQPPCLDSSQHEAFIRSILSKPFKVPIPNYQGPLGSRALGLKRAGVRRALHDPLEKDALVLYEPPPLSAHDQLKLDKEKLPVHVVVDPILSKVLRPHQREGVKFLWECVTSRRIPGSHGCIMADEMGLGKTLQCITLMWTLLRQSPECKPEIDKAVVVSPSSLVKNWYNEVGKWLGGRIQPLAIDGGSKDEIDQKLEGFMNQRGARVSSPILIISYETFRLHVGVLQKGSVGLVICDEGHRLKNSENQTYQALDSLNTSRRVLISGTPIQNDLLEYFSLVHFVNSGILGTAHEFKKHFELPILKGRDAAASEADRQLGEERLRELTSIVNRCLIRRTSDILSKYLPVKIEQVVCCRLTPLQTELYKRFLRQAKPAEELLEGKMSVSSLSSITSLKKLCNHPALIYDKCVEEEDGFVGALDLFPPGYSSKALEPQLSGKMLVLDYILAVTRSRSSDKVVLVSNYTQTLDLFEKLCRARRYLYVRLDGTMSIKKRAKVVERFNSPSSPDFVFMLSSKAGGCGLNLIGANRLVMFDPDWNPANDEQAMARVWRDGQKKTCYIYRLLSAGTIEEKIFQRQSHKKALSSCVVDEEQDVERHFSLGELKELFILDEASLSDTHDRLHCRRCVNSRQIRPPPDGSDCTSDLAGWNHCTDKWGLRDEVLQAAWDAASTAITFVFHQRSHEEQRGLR
The depositor's hits bear a star; i = inactive; · = no result given.

SMILES | PAX8 reporter | RAD52 anneal inh | FN deposition inh | RAD54 branch
C[C@@H]1CN([C@@H](C)CO)C(=O)Cc2cc(NC(=O)Nc3ccc(C(F)(F)F)cc3)ccc2O[C@H]1CN(C)C(=O)Nc1ccc(C(F)(F)F)cc1 | 78.3* | 14.8 | · | 7.2
C[C@@H]1CCCCO[C@H](CN(C)S(=O)(=O)c2ccc(Cl)cc2)[C@H](C)CN([C@@H](C)CO)C(=O)c2cc(NS(=O)(=O)c3ccc(Cl)cc3)ccc2O1 | 74.3* | · | 6.2 | -0.2
Cc1c(NC(=S)N/N=C/C=C/c2ccc([N+](=O)[O-])cc2)c(=O)n(-c2ccccc2)n1C | 1.5 | -3.1 | 2.5 | ·
C/C=C(\C)C(=O)OC1CC(C)(C)C[C@H]2C3=CC[C@@H]4[C@@]5(C)CCC(O[C@@H]6O[C@@H](C(=O)O)[C@@H](O)C(O[C@@H]7OC[C@H](O)[C@@H](O)[C@@H]7O[C@@H]7OC(CO)C(O)[C@@H](O)[C@@H]7O)C6O[C@@H]6OC(CO)C(O)C(O)C6O)[C@@](C)(CO)[C@@H]5CC[C@]4(C)[C@]3(C)CC(O)[C@@]12CO (some centres undefined) | 74.6* | -18.2 | 12.6 | -19.0
CC(Cc1nnc(N)s1)c1ccccc1 (centres undefined) | -20.2 | -10.7 | -3.4 | 4.5
Oc1ccc2ccccc2c1-c1sc(Nc2ccccc2)n[n+]1-c1ccc(F)cc1 | 13.2 | i | 7.8 | -12.2
O=c1ccc2[n+]([O-])c3ccc(O)cc3oc-2c1 | 80.6* | -293.1 | 2.8 | ·
CCCC#Cc1ccc([C@H]2[C@@H](CO)N3CCCCN(CC4CC4)C[C@H]23)cc1 | 14.6 | 52.9* | · | 3.8
Cc1cc(NC(=O)CSc2nc3ccsc3c(=O)n2Cc2ccccn2)n[nH]1 | · | -7.4 | · | -10.5
C[C@H]1CCCCO[C@H](CN(C)Cc2ccc(C(F)(F)F)cc2)[C@@H](C)CN([C@@H](C)CO)C(=O)c2cc(NS(=O)(=O)c3cccs3)ccc2O1 | 81.0* | -29.3 | · | -1.8
CC(=O)N(C1CC(C)C(C#N)(C#N)C1(C#N)C#N)N(C)C (centres undefined) | 74.9* | -9.6 | 14.4 | ·
O=C(C[C@H]1CC[C@@H]2[C@H](COC[C@H](O)CN2S(=O)(=O)c2ccccc2)O1)NCc1ccc(-c2ccccc2)cc1 | 23.5 | 56.0* | -8.7 | -6.2
Cc1ccc(-c2ccc3c(c2)O[C@@H](CN(C)C(=O)CN(C)C)[C@@H](C)CN([C@H](C)CO)S3(=O)=O)cc1 | · | 58.2* | · | 8.9
COc1cccc(NC(=O)Nc2cccc(C(=O)O)c2)c1 | 80.1* | -2.4 | 9.7 | ·
OC(COC(c1ccccc1)c1ccccc1)CN1CCOCC1 (centres undefined) | 0.5 | -0.6 | -1.8 | ·
CCCC(=O)OCCNc1cc(Sc2nc3ccccc3[nH]2)c2nonc2c1[N+](=O)[O-] | 85.6* | · | 26.7 | 4.0
Cc1ccc(S(=O)(=O)Nc2ccc3c(c2)C(=O)N([C@@H](C)CO)C[C@@H](C)[C@@H](CN(C)Cc2ccc4c(c2)OCO4)OCCCC[C@H](C)O3)cc1 | 72.0* | -43.0 | -10.4 | -2.4
O=C(O)CN1C(=O)C2C3C=CC(C2C1=O)C1C(=O)N(CC(=O)O)C(=O)C31 (centres undefined) | 2.2 | -15.8 | 4.3 | ·
O=C(NC(=S)Nc1ncccn1)c1ccccc1Cl | 70.4* | -21.8 | 0.6 | ·
Cc1cc(C)n(C(=O)c2ccc(C)c(F)c2F)n1 | 14.6 | · | 3.5 | 3.5
COc1ccc(CN(C)C[C@H]2OCCCC[C@H](C)Oc3ccc(NS(=O)(=O)c4ccc(Cl)cc4)cc3C(=O)N([C@H](C)CO)C[C@H]2C)cc1 | 64.8* | 17.9 | -3.3 | -9.1
COc1ccc(N(C(=O)/C=C/C(=O)Nc2cc(C)on2)C(C(=O)NC2CCCC2)c2ccccc2C)cc1 (centres undefined) | 71.3* | -11.2 | -6.9 | ·
C[C@H]1CCCCO[C@@H](CN(C)Cc2ccncc2)[C@@H](C)CN([C@@H](C)CO)C(=O)c2cc(NC(=O)Nc3ccc(C(F)(F)F)cc3)ccc2O1 | 81.3* | 33.8 | · | -10.2
CCOC(=O)c1c(-c2ccccc2)oc2ccc(OCC)cc12 | -9.3 | · | 9.6 | 3.3
O=C(O)[C@@H]1[C@@H](CO)[C@@H]2Cn3c(ccc(-c4ccccc4F)c3=O)[C@@H]2N1C(=O)c1cnccn1 | · | -3.9 | · | 10.0
